# From ChEMBL document CHEMBL4689842, “EUbOPEN Chemogenomics Library wave 1” (2021)
# Values joined by “and” are separate entries in the source; they are usually repeats but may differ in a detail not shown here. Equal entries are not always repeated.
# Tested on: HEK-293T
# Assay: Multiplex assay against HEK293T;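 on Population Tubulin-Different-Phenotype (%): share of the cells with healthy nuclei that show this phenotype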
# Assay type: toxicity, cell-based
# Settings: human
# How it was run: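 Imaging took place on a CQ1 microscope at 37°C and 5% CO2 once compound had been added to live cells stained at seeding with Hoechst33342, BioTracker Green Microtubule Cytoskeleton Dye, MitoTracker Red and Annexin V Alexa Fluor 680. CellPathfinder machine-learning gating classed cells as Hoechst high-intensity objects or normal cells, classed normal cells as having healthy, pyknosed or fragmented nuclei, and classed pyknosed cells as mitotic or apoptotic. Tubulin, mitochondrial-mass and membrane-permeability phenotypes are per cents of the healthy-nucleus cells.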
# [1] = 12 h, 1 µM, compound concentration 1 uM, replicate 1
# [2] = 12 h, 1 µM, compound concentration 1 uM, replicate 2
# [3] = 12 h, 10 µM, compound concentration 10 uM, replicate 1
# [4] = 12 h, 10 µM, compound concentration 10 uM, replicate 2
# [5] = 24 h, 1 µM, compound concentration 1 uM, replicate 1
# [6] = 24 h, 1 µM, compound concentration 1 uM, replicate 2
# [7] = 24 h, 10 µM, compound concentration 10 uM, replicate 1
# [8] = 24 h, 10 µM, compound concentration 10 uM, replicate 2
# [9] = 48 h, 1 µM, compound concentration 1 uM, replicate 1
# [10] = 48 h, 1 µM, compound concentration 1 uM, replicate 2
# [11] = 48 h, 10 µM, compound concentration 10 uM, replicate 1
# [12] = 48 h, 10 µM, compound concentration 10 uM, replicate 2
structure (smiles),measurement,setting,value
CC(C)NCC(O)COc1ccc(CCOCC2CC2)cc1.Cl (centres undefined) [BETAXOLOL HYDROCHLORIDE],Population Apoptotic (%),[1],43%
same,Population Fragmented Nuclei (%),[1],7%
same,Population Healthy Nuclei (%),[1],49%
same,Population Hoechst High Intensity Objects (%),[1],10%
same,Population Membrane Permeable-Phenotype (%),[1],3%
same,Population Mitochondria Different-Phenotype (%),[1],82%
same,Population Mitotic Cells (%),[1],56%
same,Population Normal (%),[1],89%
same,Population Pyknosed Nuclei (%),[1],43%
same,Population Tubulin-Different-Phenotype (%),[1],56%
same,Total Cell Count,[1],343
same,Population Apoptotic (%),[2],12%
same,Population Fragmented Nuclei (%),[2],6%
same,Population Healthy Nuclei (%),[2],43%
same,Population Hoechst High Intensity Objects (%),[2],1%
same,Population Membrane Permeable-Phenotype (%),[2],8%
same,Population Mitochondria Different-Phenotype (%),[2],14%
same,Population Mitotic Cells (%),[2],87%
same,Population Normal (%),[2],98%
same,Population Pyknosed Nuclei (%),[2],50%
same,Population Tubulin-Different-Phenotype (%),[2],19%
same,Total Cell Count,[2],227
same,Population Apoptotic (%),[3],55%
same,Population Fragmented Nuclei (%),[3],9%
same,Population Hoechst High Intensity Objects (%),[3],13%
same,Population Membrane Permeable-Phenotype (%),[3],1%
same,Population Mitochondria Different-Phenotype (%),[3],100%
same,Population Mitotic Cells (%),[3],44%
same,Population Normal (%),[3],86%
same,Population Pyknosed Nuclei (%),[3],59%
same,Population Tubulin-Different-Phenotype (%),[3],95%
same,Total Cell Count,[3],247
same,Population Apoptotic (%),[4],36%
same,Population Fragmented Nuclei (%),[4],3%
same,Population Healthy Nuclei (%),[4],30%
same,Population Hoechst High Intensity Objects (%),[4],2%
same,Population Membrane Permeable-Phenotype (%),[4],6%
same,Population Mitochondria Different-Phenotype (%),[4],71%
same,Population Mitotic Cells (%),[4],63%
same,Population Normal (%),[4],97%
same,Population Pyknosed Nuclei (%),[4],65%
same,Population Tubulin-Different-Phenotype (%),[4],77%
same,Total Cell Count,[4],259
same,Population Apoptotic (%),[5],45%
same,Population Fragmented Nuclei (%),[5],6%
same,Population Healthy Nuclei (%),[5],60%
same,Population Hoechst High Intensity Objects (%),[5],7%
same,Population Membrane Permeable-Phenotype (%),[5],2%
same,Population Mitochondria Different-Phenotype (%),[5],65%
same,Population Mitotic Cells (%),[5],54%
same,Population Normal (%),[5],92%
same,Population Pyknosed Nuclei (%),[5],33%
same,Population Tubulin-Different-Phenotype (%),[5],37%
same,Total Cell Count,[5],403
same,Population Apoptotic (%),[6],10%
same,Population Healthy Nuclei (%),[6],64%
same,Population Hoechst High Intensity Objects (%),[6],1%
same,Population Membrane Permeable-Phenotype (%),[6],7%
same,Population Mitochondria Different-Phenotype (%),[6],22%
same,Population Mitotic Cells (%),[6],89%
same,Population Normal (%),[6],98%
same,Population Pyknosed Nuclei (%),[6],29%
same,Population Tubulin-Different-Phenotype (%),[6],32%
same,Total Cell Count,[6],314
same,Population Apoptotic (%),[7],69%
same,Population Fragmented Nuclei (%),[7],11%
same,Population Healthy Nuclei (%),[7],32%
same,Population Hoechst High Intensity Objects (%),[7],15%
same,Population Membrane Permeable-Phenotype (%),[7],4%
same,Population Mitochondria Different-Phenotype (%),[7],98%
same,Population Mitotic Cells (%),[7],30%
same,Population Normal (%),[7],84%
same,Population Pyknosed Nuclei (%),[7],55%
same,Population Tubulin-Different-Phenotype (%),[7],80%
same,Total Cell Count,[7],258
same,Population Apoptotic (%),[8],47%
same,Population Fragmented Nuclei (%),[8],2%
same,Population Healthy Nuclei (%),[8],50%
same,Population Hoechst High Intensity Objects (%),[8],5%
same,Population Membrane Permeable-Phenotype (%),[8],3%
same,Population Mitochondria Different-Phenotype (%),[8],80%
same,Population Mitotic Cells (%),[8],52%
same,Population Normal (%),[8],94%
same,Population Pyknosed Nuclei (%),[8],46%
same,Population Tubulin-Different-Phenotype (%),[8],82%
same,Total Cell Count,[8],321
same,Population Apoptotic (%),[9],28%
same,Population Fragmented Nuclei (%),[9],8%
same,Population Healthy Nuclei (%),[9],79%
same,Population Hoechst High Intensity Objects (%),[9],5%
same,Population Membrane Permeable-Phenotype (%),[9],1%
same,Population Mitochondria Different-Phenotype (%),[9],28%
same,Population Mitotic Cells (%),[9],71%
same,Population Normal (%),[9],94%
same,Population Pyknosed Nuclei (%),[9],12%
same,Population Tubulin-Different-Phenotype (%),[9],31%
same,Total Cell Count,[9],701
same,Population Apoptotic (%),[10],11%
same,Population Fragmented Nuclei (%),[10],6%
same,Population Healthy Nuclei (%),[10],81%
same,Population Hoechst High Intensity Objects (%),[10],3%
same,Population Membrane Permeable-Phenotype (%),[10],4%
same,Population Mitochondria Different-Phenotype (%),[10],6%
same,Population Mitotic Cells (%),[10],88%
same,Population Normal (%),[10],97%
same,Population Pyknosed Nuclei (%),[10],11%
same,Population Tubulin-Different-Phenotype (%),[10],22%
same,Total Cell Count,[10],601
same,Population Apoptotic (%),[11],67%
same,Population Fragmented Nuclei (%),[11],14%
same,Population Healthy Nuclei (%),[11],48%
same,Population Hoechst High Intensity Objects (%),[11],14%
same,Population Membrane Permeable-Phenotype (%),[11],0%
same,Population Mitochondria Different-Phenotype (%),[11],84%
same,Population Mitotic Cells (%),[11],32%
same,Population Normal (%),[11],85%
same,Population Pyknosed Nuclei (%),[11],36%
same,Population Tubulin-Different-Phenotype (%),[11],61%
same,Total Cell Count,[11],288
same,Population Apoptotic (%),[12],40%
same,Population Fragmented Nuclei (%),[12],4%
same,Population Healthy Nuclei (%),[12],72%
same,Population Hoechst High Intensity Objects (%),[12],4%
same,Population Membrane Permeable-Phenotype (%),[12],1%
same,Population Mitochondria Different-Phenotype (%),[12],63%
same,Population Mitotic Cells (%),[12],59%
same,Population Normal (%),[12],95%
same,Population Pyknosed Nuclei (%),[12],23%
same,Population Tubulin-Different-Phenotype (%),[12],77%
same,Total Cell Count,[12],435
Cc1sc2c(c1C)C(c1ccc(Cl)cc1)=N[C@@H](CC(=O)OC(C)(C)C)c1nnc(C)n1-2,Population Apoptotic (%),[3],16% and 17%
same,Population Fragmented Nuclei (%),[3],19% and 13%
same,Population Healthy Nuclei (%),[3],65% and 71%
same,Population Hoechst High Intensity Objects (%),[3],14% and 8%
same,Population Membrane Permeable-Phenotype (%),[3],3%
same,Population Mitochondria Different-Phenotype (%),[3],6% and 5%
same,Population Mitotic Cells (%),[3],83% and 82%
same,Population Normal (%),[3],85% and 91%
same,Population Pyknosed Nuclei (%),[3],15%
same,Population Tubulin-Different-Phenotype (%),[3],2%
same,Total Cell Count,[3],561 and 772
same,Population Apoptotic (%),[4],6% and 3%
same,Population Fragmented Nuclei (%),[4],14% and 12%
same,Population Healthy Nuclei (%),[4],79%
same,Population Hoechst High Intensity Objects (%),[4],3% and 4%
same,Population Membrane Permeable-Phenotype (%),[4],0%
same,Population Mitochondria Different-Phenotype (%),[4],10% and 11%
same,Population Mitotic Cells (%),[4],93% and 96%
same,Population Normal (%),[4],96% and 95%
same,Population Pyknosed Nuclei (%),[4],5% and 7%
same,Population Tubulin-Different-Phenotype (%),[4],0%
same,Total Cell Count,[4],1959 and 1675
same,Population Apoptotic (%),[7],16% and 12%
same,Population Fragmented Nuclei (%),[7],17% and 9%
same,Population Healthy Nuclei (%),[7],70% and 80%
same,Population Hoechst High Intensity Objects (%),[7],11% and 10%
same,Population Membrane Permeable-Phenotype (%),[7],1%
same,Population Mitochondria Different-Phenotype (%),[7],7% and 3%
same,Population Mitotic Cells (%),[7],84% and 87%
same,Population Normal (%),[7],88% and 89%
same,Population Pyknosed Nuclei (%),[7],11% and 10%
same,Population Tubulin-Different-Phenotype (%),[7],2% and 1%
same,Total Cell Count,[7],472 and 770
same,Population Apoptotic (%),[8],5%
same,Population Fragmented Nuclei (%),[8],19% and 20%
same,Population Healthy Nuclei (%),[8],76% and 75%
same,Population Hoechst High Intensity Objects (%),[8],5%
same,Population Membrane Permeable-Phenotype (%),[8],0%
same,Population Mitochondria Different-Phenotype (%),[8],5%
same,Population Mitotic Cells (%),[8],94%
same,Population Normal (%),[8],94%
same,Population Pyknosed Nuclei (%),[8],4% and 3%
same,Population Tubulin-Different-Phenotype (%),[8],0%
same,Total Cell Count,[8],1813 and 2044
